Reference: ChEMBL document CHEMBL3046615, “Isolation of nematicidal compounds from Tagetes patula L. yellow flowers: structure-activity relationship studies against cyst nematode Heterodera zeae infective stage larvae” (2011)
Active and inactive are the calls of the source. The calls are words filed in the database; no cut-off is given here.

Assays:
Heterodera zeae [1] = test: Nematicidal activity against Heterodera zeae infective stage larvae assessed as nematode mortality at 0.5% under dark conditions measured 5 to 60 min post dose by stereoscopic microscopy; assay type: functional, organism-based
Method in brief: (§1)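 H. zeae freshly hatched second-stage juveniles, 100 per plate, three replicates, at 28 ± 2 °C under light or in a dark box. Dilutions are % of a stock: 30 mg/mL for extracts/fractions, 1 mg/mL for pure compounds. Methanol-, DMSO- or water-soluble samples were tested in glass cavity blocks. Petroleum ether-soluble samples were air-dried in the block and covered with agar pieces bearing cultured larvae. Mortality was followed over 5–60 min; each value is the mean of three experiments.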

Heterodera zeae [2] = test: Nematicidal activity against Heterodera zeae infective stage larvae assessed as nematode mortality at 5% under light conditions measured 5 to 60 min post dose by stereoscopic microscopy; assay type: functional, organism-based; method in brief: as §1
Heterodera zeae [3] = test: Nematicidal activity against Heterodera zeae infective stage larvae assessed as nematode mortality at 2% under dark conditions measured 24 hr post dose by stereoscopic microscopy; assay type: functional
Method in brief: (§2)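 Freshly hatched H. zeae second-stage juveniles, 100 per Petri plate, three replicates. Samples in MeOH, DMSO or water were tested in glass cavity blocks; petroleum ether samples were dried onto the block and larvae transferred on agar pieces. Percentages are dilutions of 30 mg/mL stocks (extracts/fractions) or 1 mg/mL stocks (pure compounds). Incubated at 28 ± 2 °C in light or dark box; mortality averaged over three replicates.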

Heterodera zeae [4] = test: Nematicidal activity against Heterodera zeae infective stage larvae assessed as nematode mortality at 1% under dark conditions measured 24 hr post dose by stereoscopic microscopy; assay type: functional; method in brief: as §2
Heterodera zeae [5] = test: Nematicidal activity against Heterodera zeae infective stage larvae assessed as nematode mortality at 0.25% under dark conditions measured 5 to 60 min post dose by stereoscopic microscopy; assay type: functional, organism-based; method in brief: as §1
Heterodera zeae [6] = test: Nematicidal activity against Heterodera zeae infective stage larvae assessed as nematode mortality at 5% under dark conditions measured 24 hr post dose by stereoscopic microscopy; assay type: functional; method in brief: as §2
Heterodera zeae [7] = test: Nematicidal activity against Heterodera zeae infective stage larvae assessed as nematode mortality at 2% under light conditions measured 24 hr post dose by stereoscopic microscopy; assay type: functional; method in brief: as §2
Heterodera zeae [8] = test: Nematicidal activity against Heterodera zeae infective stage larvae assessed as nematode mortality at 5% under light conditions measured 24 hr post dose by stereoscopic microscopy; assay type: functional; method in brief: as §2
Heterodera zeae [9] = test: Nematicidal activity against Heterodera zeae infective stage larvae assessed as nematode mortality at 0.5% under dark conditions measured 24 hr post dose by stereoscopic microscopy; assay type: functional; method in brief: as §2
Heterodera zeae [10] = test: Nematicidal activity against Heterodera zeae infective stage larvae assessed as nematode mortality at 0.125% under dark conditions measured 48 hr post dose by stereoscopic microscopy; assay type: functional; method in brief: as §2
Heterodera zeae [11] = test: Nematicidal activity against Heterodera zeae infective stage larvae assessed as nematode mortality at 2% under dark conditions measured 5 to 60 min post dose by stereoscopic microscopy; assay type: functional, organism-based; method in brief: as §1
Heterodera zeae [12] = test: Nematicidal activity against Heterodera zeae infective stage larvae assessed as nematode mortality at 1% under light conditions measured 5 to 60 min post dose by stereoscopic microscopy; assay type: functional, organism-based; method in brief: as §1
Heterodera zeae [13] = test: Nematicidal activity against Heterodera zeae infective stage larvae assessed as nematode mortality at 0.125% under light conditions measured 5 to 60 min post dose by stereoscopic microscopy; assay type: functional, organism-based; method in brief: as §1
Heterodera zeae [14] = test: Nematicidal activity against Heterodera zeae infective stage larvae assessed as nematode mortality at 0.25% under dark conditions measured 24 hr post dose by stereoscopic microscopy; assay type: functional; method in brief: as §2
Heterodera zeae [15] = test: Nematicidal activity against Heterodera zeae infective stage larvae assessed as nematode mortality at 2% under light conditions measured 5 to 60 min post dose by stereoscopic microscopy; assay type: functional, organism-based; method in brief: as §1
Heterodera zeae [16] = test: Nematicidal activity against Heterodera zeae infective stage larvae assessed as nematode mortality at 0.125% under dark conditions measured 5 to 60 min post dose by stereoscopic microscopy; assay type: functional, organism-based; method in brief: as §1
Heterodera zeae [17] = test: Nematicidal activity against Heterodera zeae infective stage larvae assessed as nematode mortality at 0.125% under light conditions measured 24 hr post dose by stereoscopic microscopy; assay type: functional; method in brief: as §2
Heterodera zeae [18] = test: Nematicidal activity against Heterodera zeae infective stage larvae assessed as nematode mortality at 1% under light conditions measured 24 hr post dose by stereoscopic microscopy; assay type: functional; method in brief: as §2
Heterodera zeae [19] = test: Nematicidal activity against Heterodera zeae infective stage larvae assessed as nematode mortality at 0.125% under light conditions measured 48 hr post dose by stereoscopic microscopy; assay type: functional; method in brief: as §2
Heterodera zeae [20] = test: Nematicidal activity against Heterodera zeae infective stage larvae assessed as nematode mortality at 0.5% under light conditions measured 24 hr post dose by stereoscopic microscopy; assay type: functional; method in brief: as §2
Heterodera zeae [21] = test: Nematicidal activity against Heterodera zeae infective stage larvae assessed as nematode mortality at 0.125% under dark conditions measured 24 hr post dose by stereoscopic microscopy; assay type: functional; method in brief: as §2
Heterodera zeae [22] = test: Nematicidal activity against Heterodera zeae infective stage larvae assessed as nematode mortality at 0.25% under light conditions measured 5 to 60 min post dose by stereoscopic microscopy; assay type: functional, organism-based; method in brief: as §1
Heterodera zeae [23] = test: Nematicidal activity against Heterodera zeae infective stage larvae assessed as nematode mortality at 0.25% under light conditions measured 24 hr post dose by stereoscopic microscopy; assay type: functional; method in brief: as §2
Heterodera zeae [24] = test: Nematicidal activity against Heterodera zeae infective stage larvae assessed as nematode mortality at 0.25% under dark conditions measured 48 hr post dose by stereoscopic microscopy; assay type: functional; method in brief: as §2
Heterodera zeae [25] = test: Nematicidal activity against Heterodera zeae infective stage larvae assessed as nematode mortality at 1% under dark conditions measured 5 to 60 min post dose by stereoscopic microscopy; assay type: functional, organism-based; method in brief: as §1
Heterodera zeae [26] = test: Nematicidal activity against Heterodera zeae infective stage larvae assessed as nematode mortality at 0.25% under light conditions measured 48 hr post dose by stereoscopic microscopy; assay type: functional; method in brief: as §2
Heterodera zeae [27] = test: Nematicidal activity against Heterodera zeae infective stage larvae assessed as nematode mortality at 0.5% under light conditions measured 5 to 60 min post dose by stereoscopic microscopy; assay type: functional, organism-based; method in brief: as §1
Heterodera zeae [28] = test: Nematicidal activity against Heterodera zeae infective stage larvae assessed as nematode mortality at 5% under dark conditions measured 5 to 60 min post dose by stereoscopic microscopy; assay type: functional, organism-based; method in brief: as §1
Heterodera zeae [29] = test: Nematicidal activity against Heterodera zeae infective stage larvae assessed as nematode mortality at 1% under light conditions measured 48 hr post dose by stereoscopic microscopy; assay type: functional; method in brief: as §2
Heterodera zeae [30] = test: Nematicidal activity against Heterodera zeae infective stage larvae assessed as nematode mortality at 0.125% under light conditions measured 72 hr post dose by stereoscopic microscopy; assay type: functional; method in brief: as §2
Heterodera zeae [31] = test: Nematicidal activity against Heterodera zeae infective stage larvae assessed as nematode mortality at 0.25% under light conditions measured 72 hr post dose by stereoscopic microscopy; assay type: functional; method in brief: as §2
Heterodera zeae [32] = test: Nematicidal activity against Heterodera zeae infective stage larvae assessed as nematode mortality at 0.125% under dark conditions measured 72 hr post dose by stereoscopic microscopy; assay type: functional; method in brief: as §2
Heterodera zeae [33] = test: Nematicidal activity against Heterodera zeae infective stage larvae assessed as nematode mortality at 0.5% under light conditions measured 48 hr post dose by stereoscopic microscopy; assay type: functional; method in brief: as §2
Heterodera zeae [34] = test: Nematicidal activity against Heterodera zeae infective stage larvae assessed as nematode mortality at 0.5% under light conditions measured 72 hr post dose by stereoscopic microscopy; assay type: functional; method in brief: as §2
Heterodera zeae [35] = test: Nematicidal activity against Heterodera zeae infective stage larvae assessed as nematode mortality at 1% under light conditions measured 72 hr post dose by stereoscopic microscopy; assay type: functional; method in brief: as §2
Heterodera zeae [36] = test: Nematicidal activity against Heterodera zeae infective stage larvae assessed as nematode mortality at 1% under dark conditions measured 48 hr post dose by stereoscopic microscopy; assay type: functional; method in brief: as §2
Heterodera zeae [37] = test: Nematicidal activity against Heterodera zeae infective stage larvae assessed as nematode mortality at 0.5% under dark conditions measured 48 hr post dose by stereoscopic microscopy; assay type: functional; method in brief: as §2
Heterodera zeae [38] = test: Nematicidal activity against Heterodera zeae infective stage larvae assessed as nematode mortality at 1% under dark conditions measured 72 hr post dose by stereoscopic microscopy; assay type: functional; method in brief: as §2
Heterodera zeae [39] = test: Nematicidal activity against Heterodera zeae infective stage larvae assessed as nematode mortality at 0.5% under dark conditions measured 72 hr post dose by stereoscopic microscopy; assay type: functional; method in brief: as §2
Heterodera zeae [40] = test: Nematicidal activity against Heterodera zeae infective stage larvae assessed as nematode mortality at 0.25% under dark conditions measured 72 hr post dose by stereoscopic microscopy; assay type: functional; method in brief: as §2

SMILES	Activity (Heterodera zeae [1])	Activity (Heterodera zeae [2])	mortality (Heterodera zeae [4]) [%]	Activity (Heterodera zeae [5])	mortality (Heterodera zeae [9]) [%]	mortality (Heterodera zeae [10]) [%]	Activity (Heterodera zeae [11])	Activity (Heterodera zeae [12])	Activity (Heterodera zeae [13])	mortality (Heterodera zeae [14]) [%]	Activity (Heterodera zeae [15])	Activity (Heterodera zeae [16])	mortality (Heterodera zeae [17]) [%]	mortality (Heterodera zeae [18]) [%]	mortality (Heterodera zeae [19]) [%]	mortality (Heterodera zeae [20]) [%]	mortality (Heterodera zeae [21]) [%]	Activity (Heterodera zeae [22])	mortality (Heterodera zeae [23]) [%]	mortality (Heterodera zeae [24]) [%]	further results
CNC(=O)Oc1cccc2c1OC(C)(C)C2 [CARBOFURAN]	inactive	inactive	100	inactive	100	100	inactive	inactive	inactive	80	inactive	inactive	40	100	100	100	60	inactive	80	100	mortality (Heterodera zeae [3]): 100%; mortality (Heterodera zeae [6]): 100%; mortality (Heterodera zeae [7]): 100%; mortality (Heterodera zeae [8]): 100%; Activity (Heterodera zeae [25]): inactive; mortality (Heterodera zeae [26]): 100%; Activity (Heterodera zeae [27]): inactive; Activity (Heterodera zeae [28]): inactive
O=c1c(O)c(-c2ccc(O)c(O)c2)oc2cc(O)cc(O)c12 [QUERCETIN]	inactive	inactive	50	inactive	40	40	inactive	inactive	inactive	40	inactive	inactive	40	50	50	50	40	inactive	40	50	mortality (Heterodera zeae [29]): 50%; mortality (Heterodera zeae [30]): 80%; mortality (Heterodera zeae [31]): 70%; mortality (Heterodera zeae [32]): 40%; mortality (Heterodera zeae [33]): 50%; mortality (Heterodera zeae [34]): 80%; mortality (Heterodera zeae [35]): 70%; mortality (Heterodera zeae [36]): 70%; Activity (Heterodera zeae [25]): inactive; mortality (Heterodera zeae [26]): 50%; Activity (Heterodera zeae [27]): inactive; mortality (Heterodera zeae [37]): 50%; mortality (Heterodera zeae [38]): 70%; Activity (Heterodera zeae [28]): inactive; mortality (Heterodera zeae [39]): 70%; mortality (Heterodera zeae [40]): 50%
COc1ccc(C(=O)O)cc1 [p-ANISIC ACID]	inactive	inactive	50	inactive	50	20	inactive	inactive	inactive	30	inactive	inactive	10	40	10	30	10	inactive	10	40	mortality (Heterodera zeae [29]): 50%; mortality (Heterodera zeae [30]): 40%; mortality (Heterodera zeae [31]): 50%; mortality (Heterodera zeae [32]): 50%; mortality (Heterodera zeae [33]): 40%; mortality (Heterodera zeae [34]): 50%; mortality (Heterodera zeae [35]): 80%; mortality (Heterodera zeae [36]): 60%; Activity (Heterodera zeae [25]): inactive; mortality (Heterodera zeae [26]): 20%; Activity (Heterodera zeae [27]): inactive; mortality (Heterodera zeae [37]): 50%; mortality (Heterodera zeae [38]): 90%; Activity (Heterodera zeae [28]): inactive; mortality (Heterodera zeae [39]): 80%; mortality (Heterodera zeae [40]): 80%
